In ChEMBL document CHEMBL4138126, “Synthesis, antiproliferative, anti-tubulin activity, and docking study of new 1,2,4-triazoles as potential combretastatin analogues” (Eur J Med Chem, 2017):

Key:
SK-MEL-2 = test: Growth inhibition of human SK-MEL-2 cells assessed as cell growth at 10 uM after 48 hrs by sulforhodamine B assay; assay type: functional; conditions: SK-MEL-2, 48 h, read-out: Activity
Summary of the method: (§1)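 NCI 60-cell-line panel screen (nine cancer types). Compounds added at single concentration 10^-5 M, cultures incubated 48 h; growth inhibition percentages reported.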

OVCAR-8 = test: Growth inhibition of human OVCAR8 cells assessed as cell growth at 10 uM after 48 hrs by sulforhodamine B assay; assay type: functional; conditions: OVCAR-8, 48 h, read-out: Activity; summary of the method: as §1
HOP-92 = test: Growth inhibition of human HOP92 cells assessed as cell growth at 10 uM after 48 hrs by sulforhodamine B assay; assay type: functional; conditions: HOP-92, 48 h, read-out: Activity; summary of the method: as §1
MOLT-4 = test: Growth inhibition of human MOLT4 cells assessed as cell growth at 10 uM after 48 hrs by sulforhodamine B assay; assay type: functional; conditions: MOLT-4, 48 h, read-out: Activity; summary of the method: as §1
ACHN = test: Growth inhibition of human ACHN cells assessed as cell growth at 10 uM after 48 hrs by sulforhodamine B assay; assay type: functional; conditions: read-out: Activity; summary of the method: as §1
BT-549 = test: Growth inhibition of human BT549 cells assessed as cell growth at 10 uM after 48 hrs by sulforhodamine B assay; assay type: functional; conditions: BT-549, 48 h, read-out: Activity; summary of the method: as §1
RPMI-8226 = test: Growth inhibition of human RPMI8226 cells assessed as cell growth at 10 uM after 48 hrs by sulforhodamine B assay; assay type: functional; conditions: RPMI-8226, 48 h, read-out: Activity; summary of the method: as §1
U-251 = test: Growth inhibition of human U251 cells assessed as cell growth at 10 uM after 48 hrs by sulforhodamine B assay; assay type: functional; conditions: U-251, 48 h, read-out: Activity
Summary of the method: (§2)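 NCI 60-cell-line panel from nine tumour types (leukaemia, lung, colon, CNS, melanoma, ovarian, renal, prostate, breast). Each compound was added at one single concentration, and cultures were incubated for 48 h. Results are reported as percent growth inhibition.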

M14 = test: Growth inhibition of human M14 cells assessed as cell growth at 10 uM after 48 hrs by sulforhodamine B assay; assay type: functional; conditions: M14, 48 h, read-out: Activity; summary of the method: as §1
TK-10 = test: Growth inhibition of human TK10 cells assessed as cell growth at 10 uM after 48 hrs by sulforhodamine B assay; assay type: functional; conditions: TK-10, 48 h, read-out: Activity; summary of the method: as §2
OVCAR-4 = test: Growth inhibition of human OVCAR4 cells assessed as cell growth at 10 uM after 48 hrs by sulforhodamine B assay; assay type: functional; conditions: OVCAR-4, 48 h, read-out: Activity; summary of the method: as §1
A549 = test: Growth inhibition of human A549/ATCC cells assessed as cell growth at 10 uM after 48 hrs by sulforhodamine B assay; assay type: functional; conditions: A549, 48 h, read-out: Activity; summary of the method: as §1
MCF7 = test: Growth inhibition of human MCF7 cells assessed as cell growth at 10 uM after 48 hrs by sulforhodamine B assay; assay type: functional; conditions: MCF7, 48 h, read-out: Activity; summary of the method: as §1
Malme-3M = test: Growth inhibition of human MALME-3M cells assessed as cell growth at 10 uM after 48 hrs by sulforhodamine B assay; assay type: functional; conditions: read-out: Activity; summary of the method: as §1
DU-145 = test: Growth inhibition of human DU145 cells assessed as cell growth at 10 uM after 48 hrs by sulforhodamine B assay; assay type: functional; conditions: DU-145, 48 h, read-out: Activity; summary of the method: as §1
SK-OV-3 = test: Growth inhibition of human SKOV3 cells assessed as cell growth at 10 uM after 48 hrs by sulforhodamine B assay; assay type: functional; conditions: SK-OV-3, 48 h, read-out: Activity; summary of the method: as §1
HT-29 = test: Growth inhibition of human HT-29 cells assessed as cell growth at 10 uM after 48 hrs by sulforhodamine B assay; assay type: functional; conditions: HT-29, 48 h, read-out: Activity; summary of the method: as §1
SNB-19 = test: Growth inhibition of human SNB19 cells assessed as cell growth at 10 uM after 48 hrs by sulforhodamine B assay; assay type: functional; conditions: SNB-19, 48 h, read-out: Activity; summary of the method: as §2
HCT-116 = test: Growth inhibition of human HCT116 cells assessed as cell growth at 10 uM after 48 hrs by sulforhodamine B assay; assay type: functional; conditions: HCT-116, 48 h, read-out: Activity; summary of the method: as §1
EKVX = test: Growth inhibition of human EKVX cells assessed as cell growth at 10 uM after 48 hrs by sulforhodamine B assay; assay type: functional; conditions: read-out: Activity; summary of the method: as §1
SW-620 = test: Growth inhibition of human SW620 cells assessed as cell growth at 10 uM after 48 hrs by sulforhodamine B assay; assay type: functional; conditions: SW-620, 48 h, read-out: Activity; summary of the method: as §2
UO-31 = test: Growth inhibition of human UO31 cells assessed as cell growth at 10 uM after 48 hrs by sulforhodamine B assay; assay type: functional; conditions: UO-31, 48 h, read-out: Activity; summary of the method: as §2
HepG2 = test: Cytotoxicity in human HepG2 cells assessed as reduction in cell viability incubated for 48 hrs by MTT assay; assay type: functional, cell-based; conditions: HepG2, 48 h
Summary of the method: (§3)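 HepG2 and HL60 (ATCC) grown in DMEM with 10% FBS, 2 mM L-glutamine, penicillin/streptomycin, amphotericin B at 37 °C, 5% CO2. Samples dissolved in DMSO, diluted thousandfold in assay. Cells seeded in serum-free medium, treated with serial concentrations 48 h; MTT 4 h, formazan dissolved in acidified isopropanol, A570. Triplicates averaged; viability relative to untreated/vehicle control.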

NCI-H460 = test: Growth inhibition of human NCI-H460 cells assessed as cell growth at 10 uM after 48 hrs by sulforhodamine B assay; assay type: functional; conditions: NCI-H460, 48 h, read-out: Activity; summary of the method: as §1
SF-268 = test: Growth inhibition of human SF268 cells assessed as cell growth at 10 uM after 48 hrs by sulforhodamine B assay; assay type: functional; conditions: SF-268, 48 h, read-out: Activity; summary of the method: as §1
HL-60 = test: Cytotoxicity in human HL60 cells assessed as reduction in cell viability incubated for 48 hrs by MTT assay; assay type: functional, cell-based; conditions: HL-60, 48 h; summary of the method: as §3
HL-60(TB) = test: Growth inhibition of human HL-60(TB) cells assessed as cell growth at 10 uM after 48 hrs by sulforhodamine B assay; assay type: functional; conditions: HL-60, 48 h, read-out: Activity
Summary of the method: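 Screened by the NCI in its 60-cell-line panel covering nine cancer types, including leukemia. Compounds were added at a single concentration, and the cultures were incubated for 48 h. Results are reported as percent growth inhibition.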

RXF 393 = test: Growth inhibition of human RXF393 cells assessed as cell growth at 10 uM after 48 hrs by sulforhodamine B assay; assay type: functional; conditions: RXF 393, 48 h, read-out: Activity; summary of the method: as §1
NCI-H522 = test: Growth inhibition of human NCI-H522 cells assessed as cell growth at 10 uM after 48 hrs by sulforhodamine B assay; assay type: functional; conditions: NCI-H522, 48 h, read-out: Activity; summary of the method: as §1
HCT-15 = test: Growth inhibition of human HCT15 cells assessed as cell growth at 10 uM after 48 hrs by sulforhodamine B assay; assay type: functional; conditions: HCT-15, 48 h, read-out: Activity; summary of the method: as §1
NCI-H23 = test: Growth inhibition of human NCI-H23 cells assessed as cell growth at 10 uM after 48 hrs by sulforhodamine B assay; assay type: functional; conditions: NCI-H23, 48 h, read-out: Activity; summary of the method: as §1
SF-295 = test: Growth inhibition of human SF295 cells assessed as cell growth at 10 uM after 48 hrs by sulforhodamine B assay; assay type: functional; conditions: SF-295, 48 h, read-out: Activity; summary of the method: as §1

Compound | growth at 10 µM (SK-MEL-2) [%] | growth at 10 µM (OVCAR-8) [%] | growth at 10 µM (HOP-92) [%] | growth at 10 µM (MOLT-4) [%] | growth at 10 µM (ACHN) [%] | growth at 10 µM (BT-549) [%] | growth at 10 µM (RPMI-8226) [%] | growth at 10 µM (U-251) [%] | growth at 10 µM (M14) [%] | growth at 10 µM (TK-10) [%] | growth at 10 µM (OVCAR-4) [%] | growth at 10 µM (A549) [%] | growth at 10 µM (MCF7) [%] | growth at 10 µM (Malme-3M) [%] | growth at 10 µM (DU-145) [%] | growth at 10 µM (SK-OV-3) [%] | growth at 10 µM (HT-29) [%] | growth at 10 µM (SNB-19) [%] | growth at 10 µM (HCT-116) [%] | growth at 10 µM (EKVX) [%] | also measured
CCOc1ccc(-n2nc(C(=O)Nc3ccccc3)nc2-c2cc(OC)c(OC)c(OC)c2)cc1 | 37.7 | 61.6 | 46 | 42.9 | 62.8 | 60.9 | 47.4 | 36.1 | 38 | 72.5 | 59.5 | 41.4 | 37 | 54.5 | 89.6 | 51 | 13 | 55.8 | 21.2 | 53.2 | growth at 10 µM (SW-620): 36.1%; growth at 10 µM (UO-31): 37.7%; IC50 (HepG2): 41.8 µM; growth at 10 µM (NCI-H460): 27.9%; growth at 10 µM (SF-268): 76.5%; IC50 (HL-60): 1.28 µM; growth at 10 µM (HL-60(TB)): 32.9%; growth at 10 µM (RXF 393): 69.2%; growth at 10 µM (NCI-H522): 22.8%; growth at 10 µM (HCT-15): 35.4%; growth at 10 µM (NCI-H23): 66.6%; growth at 10 µM (SF-295): 34%
CCOc1ccc(-n2nc(C(=O)Nc3ccc(OC)c(O)c3)nc2-c2cc(OC)c(OC)c(OC)c2)cc1 | 96 | 78.7 | 68.1 | 74.9 | 91.5 | 103 | 67.7 | 93.2 | 103 | 107 | 99.8 | 94 | 90.9 | 114 | 98.5 | 112 | 99.2 | 91.8 | 96.7 | 95.7 | growth at 10 µM (SW-620): 104%; growth at 10 µM (UO-31): 56%; IC50 (HepG2): 13.7 µM; growth at 10 µM (NCI-H460): 97.6%; growth at 10 µM (SF-268): 94.1%; IC50 (HL-60): > 100 µM; growth at 10 µM (HL-60(TB)): 94.3%; growth at 10 µM (RXF 393): 112%; growth at 10 µM (NCI-H522): 70.3%; growth at 10 µM (HCT-15): 97.2%; growth at 10 µM (NCI-H23): 86.1%; growth at 10 µM (SF-295): 108%
CCOc1ccc(-n2nc(C(=O)NCc3cccc(OC)c3)nc2-c2cc(OC)c(OC)c(OC)c2)cc1 | 90 | 94.3 | 95.6 | 69.9 | 97.5 | 92.6 | 84.3 | 94.2 | 92.9 | 87.8 | 98.9 | 73.2 | 84.1 | 97.7 | 107 | 85.8 | 73.5 | 90.1 | 96 | 89.1 | growth at 10 µM (SW-620): 108%; growth at 10 µM (UO-31): 44.3%; IC50 (HepG2): 1.9 µM; growth at 10 µM (NCI-H460): 102%; growth at 10 µM (SF-268): 91.5%; IC50 (HL-60): 98.8 µM; growth at 10 µM (HL-60(TB)): 91%; growth at 10 µM (RXF 393): 92.5%; growth at 10 µM (NCI-H522): 58.7%; growth at 10 µM (HCT-15): 90%; growth at 10 µM (NCI-H23): 94.3%; growth at 10 µM (SF-295): 90.3%
